PLK1 inh = blocks human PLK1 kinase activity; P53350; recombinant PLK1 kinase, TR-FRET peptide phosphorylation; inhibition, % at 10 µM; 97,000 tested, 0.53% active; AID 619;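 active = inhibition of 50% or more in the single-concentration screen; inactive = inhibition below 50%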;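 note: 0% = DMSO max control and 100% = H-89 dihydrochloride min control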
Rev-RRE block = inhibitors of HIV-1 Rev-RRE RNA interaction | Rev peptide-RRE RNA binding, FRET | 97,000 tested, 0.79% active | inhibition, % at 8 µM | AID 704 | P05866;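 active = inhibition above the screen-wide mean plus 3 SD, cut at about 35% in these data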;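 note: 0% = median DMSO wells and 100% = median Neomycin B control wells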
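Test system – labelled RRE RNA duplex and labelled Rev peptide · Signal – fluorescein-to-Cy5 FRET, 480 nm excitation · Evaluation – % inhibition of FRET ratio versus controls · Benchmarks – DMSO low control, neomycin B high control · Incubation – 5 min RNA-compound premix plus 15 min binding step, 25 °C · Medium – HEPES pH 7.5 salt buffer with EDTA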
FAK blocker = blocks human focal adhesion kinase activity; Q05397; 97,000 tested, 0.84% active; inhibition, %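 (tested at 7 µM)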; AID 727; biochemical FAK kinase activity assay; in the data active = inhibition above about 19%;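 note: 0% = DMSO and 100% = reference compound high control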
EphB4 ephrin blk = blocks human EphB4 binding to ephrin-B2 | inhibition, % at 7 µM | EphB4 LBD / TNYL-RAW-Alexa532 peptide, fluorescence polarization | P54760 | AID 720 | 97,000 tested, 0.15% active;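 active = inhibition above the screen-wide mean inhibition plus 3 SD, cut at about 15% in these data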;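 note: 0% = DMSO wells and 100% = excess unlabeled TNYL-RAW peptide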
PLK1 PBD inh = Plk1 (human) PBD binding inhibition; AID 693; inhibition, %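 (tested at about 20 µM)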; P53350; 97,000 tested, 0.13% active; Plk1 PBD phosphopeptide binding, fluorescence polarization; in the data active = inhibition above about 34%, passing the limit was not always enough
hDAT+cocaine = modulates human dopamine transporter uptake under cocaine; Q01959; LLC-PK1 hDAT cells, [14C]-dopamine uptake with cocaine IC80; actives deviate in either direction; B-score at 10 µM; 110,000 tested, 1.3% active;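 active = Z score or B-score, a plate-position-corrected score, falls beyond the plate's 99.7% confidence bounds, in either direction; inactive = both scores lie inside the 99.7% bounds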;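 note: scored against the spread of the other compound wells on the same plate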
Target sequence (Q01959 whole entry, looked up): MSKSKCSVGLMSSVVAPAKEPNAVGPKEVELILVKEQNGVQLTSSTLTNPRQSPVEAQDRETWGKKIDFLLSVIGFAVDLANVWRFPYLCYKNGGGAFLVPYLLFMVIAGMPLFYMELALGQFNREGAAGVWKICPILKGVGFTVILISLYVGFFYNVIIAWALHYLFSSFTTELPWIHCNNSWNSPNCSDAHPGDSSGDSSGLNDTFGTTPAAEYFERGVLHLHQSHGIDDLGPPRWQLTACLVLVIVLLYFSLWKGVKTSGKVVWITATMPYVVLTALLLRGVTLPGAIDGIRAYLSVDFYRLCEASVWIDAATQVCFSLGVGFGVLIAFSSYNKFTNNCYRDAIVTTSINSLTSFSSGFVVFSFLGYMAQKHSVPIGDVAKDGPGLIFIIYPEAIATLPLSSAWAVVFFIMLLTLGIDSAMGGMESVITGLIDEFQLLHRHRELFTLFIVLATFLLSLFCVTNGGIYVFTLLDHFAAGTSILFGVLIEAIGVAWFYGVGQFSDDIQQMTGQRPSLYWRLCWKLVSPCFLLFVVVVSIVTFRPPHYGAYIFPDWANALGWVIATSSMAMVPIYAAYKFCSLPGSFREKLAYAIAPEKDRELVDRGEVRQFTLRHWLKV
Numbers without * were called inactive; [ ] = remark or other dose. In the library only some 3.2% were active in any assay of this set; here they are far more common.

Results for COc1cc(C(CCN2CCCC2)c2c(OC)cc(OC)c3c(C)cc(=O)oc23)cc(OC)c1OC (stereo unspecified) ?
hDAT+cocaine: 0.61

How did CCOC(=O)C1=C(CSc2nc3c(cc2C#N)CN(C)CC3)OC(N)=C(C#N)C1c1ccc(F)cc1 (stereo unspecified) do in these assays?
PLK1 inh: 6; Rev-RRE block: 57*; FAK blocker: 17; EphB4 ephrin blk: 1; PLK1 PBD inh: -42; hDAT+cocaine: -0.65

How did COc1ccccc1NC(=O)c1sc2nc(Cc3ccccc3)cc(C(F)(F)F)c2c1N do in these assays?
PLK1 inh: -9; Rev-RRE block: 44*; FAK blocker: 3; EphB4 ephrin blk: 5; PLK1 PBD inh: 8; hDAT+cocaine: 0.39

How did Cc1ccc(CNC(=O)C(Cc2ccccc2)NS(=O)(=O)c2ccc3c(c2)CCC(=O)N3)cc1 (stereo unspecified) do in these assays?
PLK1 inh: -9; Rev-RRE block: -2; FAK blocker: -8; EphB4 ephrin blk: -3; PLK1 PBD inh: 22; hDAT+cocaine: 0.14

Results for CC(CCc1ccco1)NC(=O)c1cc2c(-c3ccccc3F)nn(C)c2s1 (stereo unspecified) ?
PLK1 inh: -2; Rev-RRE block: 0; FAK blocker: 6; EphB4 ephrin blk: 2; PLK1 PBD inh: 0; hDAT+cocaine: 2.9*

Results for CCn1c(O)c(/C=N/N=C/c2ccccc2)c2ccc(C3=NNC(=O)CC3)cc21 ?
PLK1 inh: -8; Rev-RRE block: 57*; FAK blocker: 3; EphB4 ephrin blk: 1; PLK1 PBD inh: -30; hDAT+cocaine: 2.4

Results for COc1ccc(CCNC(=O)C2CC3Cn4c(nc5ccccc54)C3N2c2ccccc2)cc1 (stereo unspecified) ?
hDAT+cocaine: -1.4

Results for Cc1cc(=O)oc(C)c1C(=O)NCC(C)C ?
PLK1 inh: 3; Rev-RRE block: -2; FAK blocker: -6; EphB4 ephrin blk: -4; PLK1 PBD inh: 6; hDAT+cocaine: -0.15

What do the screens show for `CC(C)N=C(NC#N)SCC(=O)NC(C)(C)C`?
PLK1 inh: 1; Rev-RRE block: -1; FAK blocker: 3; EphB4 ephrin blk: -2; PLK1 PBD inh: -8; hDAT+cocaine: -0.36

What do the screens show for `CC(C)(C)C(=O)c1sc2nc(-c3cccs3)cc(C(F)(F)F)c2c1N`?
PLK1 inh: -11; Rev-RRE block: 79*[fluorescence artefact?]; FAK blocker: -5; EphB4 ephrin blk: -1; PLK1 PBD inh: -22; hDAT+cocaine: -0.94

Results for CC(=Nc1ccc(C)cc1)c1sc2ccccc2c1O ?
PLK1 inh: -6; Rev-RRE block: 44*; FAK blocker: 2; EphB4 ephrin blk: 9; PLK1 PBD inh: -59; hDAT+cocaine: -1.1

How did CC(C)n1cnc2c(N(C)c3ccccc3)nc(N(CCN(C)C)Cc3ccccc3)nc21 do in these assays?
hDAT+cocaine: 1.1

Results for O=C(Cn1cnc2c(cnn2-c2ccccc2)c1=O)OCc1ccccc1 ?
PLK1 inh: 50*; Rev-RRE block: 8; FAK blocker: -6; EphB4 ephrin blk: -11; PLK1 PBD inh: -23; hDAT+cocaine: 1.1

Results for O=C(CC(c1ccccc1)c1ccccc1O)NCCN1CCOCC1 (stereo unspecified) ?
hDAT+cocaine: -7.8*

How did N#CC1=C2SCN(c3ccccc3)CN2C(=O)CC1c1ccccc1Cl (stereo unspecified) do in these assays?
PLK1 inh: 56*; Rev-RRE block: 3; FAK blocker: -1; EphB4 ephrin blk: 3; PLK1 PBD inh: 8; hDAT+cocaine: -0.47

What do the screens show for `Cc1cc(C)cc(N2CC(c3nc4ccccc4n3C)CC2=O)c1` (stereo unspecified)?
PLK1 inh: 58*; Rev-RRE block: 2; FAK blocker: -5; EphB4 ephrin blk: -7; PLK1 PBD inh: -1; hDAT+cocaine: 0.051

How did COc1ccc(-c2csc(NC(CO)c3nc4ccccc4n3CCCO)n2)cc1 (stereo unspecified) do in these assays?
hDAT+cocaine: 3.1*

Results for COC(=O)C1=C(C(=O)OC)[C@@H]2N(C)c3ccccc3[C@@]23C[C@@H](CO)N(C(=O)C2CCC2)C3=N1 ?
hDAT+cocaine: 0.013

How did COc1ccc(NC(=O)CN2CCC(C(N)=O)(N3CCCCC3)CC2)cc1 do in these assays?
PLK1 inh: -2; Rev-RRE block: 6; FAK blocker: -1; EphB4 ephrin blk: 2; PLK1 PBD inh: -9; hDAT+cocaine: -1.4

Results for CCNC1=C(Cl)C(=O)c2ccccc2C1=O ?
PLK1 inh: 12; Rev-RRE block: -3; FAK blocker: -1; EphB4 ephrin blk: 5; PLK1 PBD inh: -9; hDAT+cocaine: 0.0094

Results for CC1(C(=O)O)CCC(C(=O)N2CCOCC2)C1(C)C (stereo unspecified) ?
PLK1 inh: -8; Rev-RRE block: 3; FAK blocker: -7; EphB4 ephrin blk: 0; PLK1 PBD inh: -21; hDAT+cocaine: -0.75

What do the screens show for `Cc1cccc(CSC2=NCCN2C(=O)c2ccc(Br)o2)c1`?
PLK1 inh: -3; Rev-RRE block: 18; FAK blocker: 2; EphB4 ephrin blk: 0; PLK1 PBD inh: -7; hDAT+cocaine: 0.22

Results for COc1cccc(N2CC(C(=O)Nc3ccc(C(=O)OC(C)C)cc3)CC2=O)c1 (stereo unspecified) ?
PLK1 inh: -8; Rev-RRE block: 13; FAK blocker: -1; EphB4 ephrin blk: -4; PLK1 PBD inh: 22; hDAT+cocaine: 3.2*

Results for COc1ccc(COc2cc(-c3cccc(OC)c3)nc3ccc(NC(=O)C(C)C)cc23)cc1 ?
hDAT+cocaine: 0.91

What do the screens show for `COC(=O)c1sccc1NC(=O)Nc1ccc(Cl)c(Cl)c1`?
PLK1 inh: -11; Rev-RRE block: 8; FAK blocker: -28; EphB4 ephrin blk: 5; PLK1 PBD inh: 13; hDAT+cocaine: -7.9*

How did CCCn1nnc(NC(=O)COc2cc(C)ccc2C(C)C)n1 do in these assays?
PLK1 inh: -6; Rev-RRE block: 6; FAK blocker: 3; EphB4 ephrin blk: -1; PLK1 PBD inh: -6; hDAT+cocaine: -8.9*

How did CCOC(=O)C(=O)/C(C#N)=C/Nc1ccccc1 do in these assays?
PLK1 inh: 2; Rev-RRE block: 9; FAK blocker: 0; EphB4 ephrin blk: 3; PLK1 PBD inh: -2; hDAT+cocaine: 0.3

How did Cc1cc(C)c2c(=O)[nH]c(SCC(=O)Nc3ccccc3)nc2n1 do in these assays?
PLK1 inh: 52*; Rev-RRE block: 5; FAK blocker: -2; EphB4 ephrin blk: 0; PLK1 PBD inh: 5; hDAT+cocaine: 0.41

What do the screens show for `CS(=O)(=O)N1c2ccccc2[C@]2([C@@]34C[C@H]5C(=O)N[C@@H](Cc6ccccc6)C(=O)N5[C@@H]3N(S(C)(=O)=O)c3ccccc34)C[C@H]3C(=O)N[C@@H](Cc4ccccc4)C(=O)N3[C@H]12`?
hDAT+cocaine: 0.087

Source: PubChem (several laboratories)
